Source: paper PMC6925334 (ACS chemical biology, 2019)

Key:
IRE1β* RNase = IRE1β* RNase (Homo sapiens, UniProt Q76MJ5); assay: fluorescence-quenched XBP1 mini-substrate RNase assay, IRE1β*; type: biochemical
Summary of the method: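 Recombinant IRE1β* RNase cleaves a FRET-quenched XBP1 mini-substrate, monitored in real time as a fluorescence increase. Activation is tested at a low, mainly monomeric IRE1β* concentration and inhibition at a higher, dimer-containing concentration. Initial cleavage rates are compared with DMSO. IC50 values are mean ± SEM, n=3. Selectivity is the IRE1α* RNase IC50 divided by the IRE1β* RNase IC50.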

IRE1α* RNase = IRE1α* RNase (Homo sapiens, UniProt O75460); assay: fluorescence-quenched XBP1 mini-substrate RNase assay, IRE1α*; type: biochemical; details: read-out: IRE1α RNase IC50, mean ± SEM, n=3
Chain of IRE1α* RNase (O75460 465-977 limits assumed): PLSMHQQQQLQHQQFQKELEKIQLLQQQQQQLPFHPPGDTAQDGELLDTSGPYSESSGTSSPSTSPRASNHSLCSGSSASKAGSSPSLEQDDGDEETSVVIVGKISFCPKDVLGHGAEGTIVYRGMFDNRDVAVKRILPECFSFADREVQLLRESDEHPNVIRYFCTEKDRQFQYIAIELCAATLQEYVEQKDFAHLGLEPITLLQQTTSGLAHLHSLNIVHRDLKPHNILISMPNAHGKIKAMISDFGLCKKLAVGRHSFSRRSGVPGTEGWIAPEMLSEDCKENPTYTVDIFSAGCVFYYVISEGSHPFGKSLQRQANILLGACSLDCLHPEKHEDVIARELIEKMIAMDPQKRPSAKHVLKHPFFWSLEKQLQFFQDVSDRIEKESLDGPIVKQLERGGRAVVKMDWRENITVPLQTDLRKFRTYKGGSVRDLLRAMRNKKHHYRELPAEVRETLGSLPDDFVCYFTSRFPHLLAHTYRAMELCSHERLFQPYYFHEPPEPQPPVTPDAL
Summary of the method: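 IRE1α* RNase activity was followed in vitro as the real-time rise in fluorescence on cleavage of a FRET-quenched XBP1 mini-substrate. IC50 was taken from inhibition curves, mean ± SEM, n=3. Selectivity is the IRE1α RNase IC50 divided by the IRE1β RNase IC50, for each inhibitor.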

Chain of IRE1β* RNase (Q76MJ5 452-926 limits assumed): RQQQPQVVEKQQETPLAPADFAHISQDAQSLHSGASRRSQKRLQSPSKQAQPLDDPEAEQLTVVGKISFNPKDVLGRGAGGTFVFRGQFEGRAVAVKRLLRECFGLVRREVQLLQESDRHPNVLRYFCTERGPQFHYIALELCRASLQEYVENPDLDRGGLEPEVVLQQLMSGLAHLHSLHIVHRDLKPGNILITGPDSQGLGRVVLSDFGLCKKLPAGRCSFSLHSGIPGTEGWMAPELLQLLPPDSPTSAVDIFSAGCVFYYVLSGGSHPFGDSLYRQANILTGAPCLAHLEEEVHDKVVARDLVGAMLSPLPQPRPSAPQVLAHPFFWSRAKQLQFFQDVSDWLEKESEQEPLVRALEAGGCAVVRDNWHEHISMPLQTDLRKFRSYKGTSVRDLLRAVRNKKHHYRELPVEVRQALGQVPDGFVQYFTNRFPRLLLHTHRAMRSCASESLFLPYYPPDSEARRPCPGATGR

O=C(Nc1c[nH]nc1-c1nc2ccc(CN3CCOCC3)cc2[nH]1)NC1CC1 [AT9283]
rate of XBP1 mini-substrate cleavage relative to the apo form (IRE1β* RNase; Low [IRE1β*] (mainly monomeric), RNase activation): 12 fold

Cc1ccc2c(NS(=O)(=O)c3ccccc3Cl)cccc2c1Oc1ncccc1-c1ccnc(N[C@H]2CCCNC2)n1 [compound 1]
effect on ability to cleave the XBP1 mini-substrate (IRE1β* RNase; High [IRE1β*] (RNase active dimer)): almost complete loss in its ability to cleave the XBP1 mini-substrate
IRE1β RNase Selectivity (Fold) (IRE1β* RNase; IRE1α* RNase IC50 divided by IRE1β* RNase IC50): 0.09 Fold
IC50 (IRE1β* RNase; read-out: IRE1β RNase IC50, mean ± SEM, n=3, XBP1 mini-substrate): 55 ± 5 nM
IC50 (IRE1α* RNase): 5 ± 2.3 nM
